According to ChEMBL document CHEMBL1154546, “Synthesis of 5- and 6-substituted 2-(4-dimethylaminophenyl)-1,3-benzoxazoles and their in vitro and in vivo evaluation as imaging agents for amyloid plaque” (Bioorg Med Chem Lett, 2009):
Active and inactive are the calls of the source.

Assays:
[1] = Displacement of [3H]BTA1 from amyloid beta (1 to 40) peptide by […]
[2] = system: Papio anubis; experiment: In vivo binding affinity to amyloid beta (1 to 40) peptide in ovariectomized baboon by SPECT imaging; format: functional, organism-based; conditions: tested as the 123I-labelled form
How it was run: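 Nonhuman primate fasted 18-24 h, immobilized with ketamine (10 mg/kg i.m.) plus glycopyrrolate (10 μg/kg i.m.) 2 h before study, intubated, kept on 2.5% isoflurane, vitals checked every 15 min. 123I tracer (3.2 mCi in 8 mL, ethanol/saline) injected. Continuous brain-dedicated SPECT at 159 keV for 1 h. Reconstruction used ramp plus Butterworth filter (cutoff 0.65 cm-1).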

COc1cc(C(=O)Nc2ccc3nc(-c4ccc(N(C)C)cc4)oc3c2)cc(OC)c1OC
Ki [1]: 628 nM

Cc1ccc(C(=O)Nc2ccc3nc(-c4ccc(N(C)C)cc4)oc3c2)cc1
Ki [1]: 86 nM

CN(C)c1ccc(-c2nc3cc(NC(=O)c4ccc5c(c4)OCO5)ccc3o2)cc1
Ki [1]: 17.2 nM

Cc1cccc(C(=O)Nc2ccc3oc(-c4ccc(N(C)C)cc4)nc3c2)c1
Ki [1]: 13.4 nM

CN(C)c1ccc(-c2nc3cc(NC(=O)c4ccccc4)ccc3o2)cc1
Ki [1]: 12 nM

CN(C)c1ccc(-c2nc3ccc(NC(=O)c4ccc(I)cc4)cc3o2)cc1
Ki [1]: 60.1 nM

Cc1ccccc1C(=O)Nc1ccc2nc(-c3ccc(N(C)C)cc3)oc2c1
Ki [1]: 112 nM

CN(C)c1ccc(-c2nc3ccc(NC(=O)c4ccc5c(c4)OCO5)cc3o2)cc1
Ki [1]: 19.7 nM

COc1cc(C(=O)Nc2ccc3oc(-c4ccc(N(C)C)cc4)nc3c2)cc(OC)c1OC
Ki [1]: 109 nM

Cc1cccc(C(=O)Nc2ccc3nc(-c4ccc(N(C)C)cc4)oc3c2)c1
Ki [1]: 31.5 nM

CN(C)c1ccc(-c2nc3cc(NC(=O)c4ccc(I)cc4)ccc3o2)cc1
Ki [1]: 9.3 nM
Activity [2]: inactive

Cc1ccc(C(=O)Nc2ccc3oc(-c4ccc(N(C)C)cc4)nc3c2)cc1
Ki [1]: 13.2 nM

Cc1ccccc1C(=O)Nc1ccc2oc(-c3ccc(N(C)C)cc3)nc2c1
Ki [1]: 18.9 nM

CN(C)c1ccc(-c2nc3ccc(NC(=O)c4ccccc4)cc3o2)cc1
Ki [1]: 26 nM
